From ChEMBL document CHEMBL2375307, “Synthesis and identification of β-aryloxyquinoline based diversely fluorine substituted N-aryl quinolone derivatives as a new class of antimicrobial, antituberculosis and antioxidant agents” (Eur J Med Chem, 2013)
Converted amounts (≈) assume the structure as drawn.

Columns and labels:
[1] = system: Escherichia coli; test: Antibacterial activity against Escherichia coli MTCC 443 assessed as growth inhibition after overnight incubation by NCCLS broth microdilution method; assay type: functional
Method in brief: (§1)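 Broth microdilution per NCCLS in Mueller Hinton broth, compounds diluted in DMSO. Primary screen at 500, 250 and 200 µg/mL; actives retested at 100, 62.5, 50, 25 and 12.5 µg/mL. Tubes incubated overnight at 37 °C. […] Non-growing tubes subcultured overnight at 37 °C to judge bacteriostatic versus bactericidal action.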

[2] = system: Aspergillus fumigatus; test: Antifungal activity against Aspergillus fumigatus MTCC 3008 assessed as growth inhibition after overnight incubation by NCCLS broth microdilution method; assay type: functional; method in brief: as §1
[3] = system: Vibrio cholerae; test: Antibacterial activity against Vibrio cholerae MTCC 3906 assessed as growth inhibition after overnight incubation by NCCLS broth microdilution method; assay type: functional
[4] = system: Candida albicans; test: Antifungal activity against Candida albicans MTCC 227 assessed as growth inhibition after overnight incubation by NCCLS broth microdilution method; assay type: functional; method in brief: as §1
[5] = Antioxidant activity of the compound assessed as ascorbic acid equivalent of ferric tripyridyl triazine reducing activity at 200 ug/mL after 15 mins by FRAP assay; assay type: functional
Method in brief: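 FRAP, modified Benzie and Strain method. Fe(III)-TPTZ reagent made with TPTZ in 40 mM HCl, FeCl3 solution and acetate buffer pH 3.6. 200 µL sample solution mixed with 3 mL reagent and held 15 min at 37 °C. Fe(II)-TPTZ read at 593 nm against an ascorbic acid standard, expressed as ascorbic acid equivalents (mmol/100 g compound).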

[6] = system: Streptococcus pneumoniae; test: Antibacterial activity against Streptococcus pneumoniae MTCC 1936 assessed as growth inhibition after overnight incubation by NCCLS broth microdilution method; assay type: functional; method in brief: as §1
[7] = system: Clostridium tetani; test: Antibacterial activity against Clostridium tetani MTCC 449 assessed as growth inhibition after overnight incubation by NCCLS broth microdilution method; assay type: functional
[8] = system: Mycobacterium tuberculosis; test: Antitubercular activity against Mycobacterium tuberculosis H37Rv assessed as growth inhibition at 250 ug/mL after 12 to 28 days by Lowenstein-Jensen method relative to control; assay type: functional; conditions: read-out: GI
Method in brief: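 Modified Lowenstein-Jensen method. Compound at 250 in DMSO added to liquid L-J medium, then sterilized by inspissation and incubated 24 h at 37 °C. Streaked with H37Rv harvested in 0.85% saline (5 × 10⁴ bacilli/tube) and incubated at 37 °C. Colonies read at 12, 22 and 28 days versus drug-free control; no colonies or <20 colonies scored as inhibition.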

[9] = system: Bacillus subtilis; test: Antibacterial activity against Bacillus subtilis MTCC 441 assessed as growth inhibition after overnight incubation by NCCLS broth microdilution method; assay type: functional; method in brief: as §1
[10] = system: Salmonella typhi; test: Antibacterial activity against Salmonella typhi MTCC 98 assessed as growth inhibition after overnight incubation by NCCLS broth microdilution method; assay type: functional, Salmonella enterica subsp. enterica serovar Typhi; conditions: Salmonella enterica

Compound	MIC [1] [µg/mL]	MIC [2] [µg/mL]	MIC [3] [µg/mL]	MIC [4] [µg/mL]	Activity [5] [equiv]	MIC [6] [µg/mL]	MIC [7] [µg/mL]	inhibition of growth at 250 µg/mL [8] [%]	MIC [9] [µg/mL]	MIC [10] [µg/mL]
N#Cc1ccc(Oc2nc3ccccc3cc2C=O)cc1	100 (≈ 365 µM)	500 (≈ 1820 µM)	250 (≈ 911 µM)	1000 (≈ 3650 µM)	19.2	250 (≈ 911 µM)	250 (≈ 911 µM)	42	200 (≈ 729 µM)	100 (≈ 365 µM)
COc1ccc2nc(Oc3ccc(C#N)cc3)c(C3C(C#N)=C(N)N(c4cc(F)ccc4F)C4=C3C(=O)CCC4)cc2c1 (stereo unspecified)	250 (≈ 434 µM)	1000 (≈ 1740 µM)	250 (≈ 434 µM)	1000 (≈ 1740 µM)	278	125 (≈ 217 µM)	125 (≈ 217 µM)	35	200 (≈ 347 µM)	100 (≈ 174 µM)
COc1ccc2nc(Oc3ccc(C#N)cc3)c(C3C(C#N)=C(N)N(c4ccc(F)c(F)c4)C4=C3C(=O)CC(C)(C)C4)cc2c1 (stereo unspecified)	62.5 (≈ 104 µM)	> 1000	100 (≈ 166 µM)	> 1000	153	250 (≈ 414 µM)	250 (≈ 414 µM)	24	250 (≈ 414 µM)	200 (≈ 331 µM)
COc1ccc2nc(Oc3ccc(C#N)cc3)c(C3C(C#N)=C(N)N(c4cccc(C(F)(F)F)c4)C4=C3C(=O)CCC4)cc2c1 (stereo unspecified)	200 (≈ 329 µM)	1000 (≈ 1650 µM)	100 (≈ 165 µM)	500 (≈ 823 µM)	260	125 (≈ 206 µM)	500 (≈ 823 µM)	23	200 (≈ 329 µM)	125 (≈ 206 µM)
Cc1ccc2nc(Oc3ccc(C#N)cc3)c(C3C(C#N)=C(N)N(c4ccc(F)c(F)c4)C4=C3C(=O)CCC4)cc2c1 (stereo unspecified)	200 (≈ 357 µM)	500 (≈ 894 µM)	200 (≈ 357 µM)	250 (≈ 447 µM)	243	250 (≈ 447 µM)	100 (≈ 179 µM)	27	200 (≈ 357 µM)	250 (≈ 447 µM)
COc1ccc2nc(Oc3ccc(C#N)cc3)c(C=O)cc2c1	250 (≈ 822 µM)	1000 (≈ 3290 µM)	250 (≈ 822 µM)	1000 (≈ 3290 µM)	47	200 (≈ 657 µM)	200 (≈ 657 µM)	11	250 (≈ 822 µM)	100 (≈ 329 µM)
CC1(C)CC(=O)C2=C(C1)N(c1cc(F)ccc1F)C(N)=C(C#N)C2c1cc2cc(Cl)ccc2nc1Oc1ccc(C#N)cc1 (stereo unspecified)	250 (≈ 411 µM)	> 1000	250 (≈ 411 µM)	1000 (≈ 1640 µM)	2.17	250 (≈ 411 µM)	125 (≈ 206 µM)	87	100 (≈ 164 µM)	125 (≈ 206 µM)
Cc1ccc2nc(Oc3ccc(C#N)cc3)c(C3C(C#N)=C(N)N(c4cccc(C(F)(F)F)c4)C4=C3C(=O)CCC4)cc2c1 (stereo unspecified)	250 (≈ 423 µM)	> 1000	100 (≈ 169 µM)	250 (≈ 423 µM)	253	250 (≈ 423 µM)	125 (≈ 211 µM)	38	200 (≈ 338 µM)	250 (≈ 423 µM)
CC1(C)CC(=O)C2=C(C1)N(c1ccc(F)c(F)c1)C(N)=C(C#N)C2c1cc2cc(Cl)ccc2nc1Oc1ccc(C#N)cc1 (stereo unspecified)	125 (≈ 206 µM)	500 (≈ 822 µM)	250 (≈ 411 µM)	500 (≈ 822 µM)	3.36	100 (≈ 164 µM)	125 (≈ 206 µM)	84	200 (≈ 329 µM)	200 (≈ 329 µM)
O=C(O)c1cn(C2CC2)c2cc(N3CCNCC3)c(F)cc2c1=O [CIPROFLOXACIN]	25 (≈ 75.4 µM)	–	25 (≈ 75.4 µM)	–	–	50 (≈ 151 µM)	–	–	–	25 (≈ 75.4 µM)
CC1(C)S[C@@H]2[C@H](NC(=O)[C@H](N)c3ccccc3)C(=O)N2[C@H]1C(=O)O [AMPICILLIN]	100 (≈ 286 µM)	–	100 (≈ 286 µM)	–	–	100 (≈ 286 µM)	250 (≈ 715 µM)	–	250 (≈ 715 µM)	100 (≈ 286 µM)
Cc1ccc2nc(Oc3ccc(C#N)cc3)c(C3C(C#N)=C(N)N(c4cc(F)ccc4F)C4=C3C(=O)CCC4)cc2c1 (stereo unspecified)	100 (≈ 179 µM)	> 1000	62.5 (≈ 112 µM)	250 (≈ 447 µM)	239	250 (≈ 447 µM)	200 (≈ 357 µM)	80	125 (≈ 223 µM)	50 (≈ 89.4 µM)
N#CC1=C(N)N(c2ccc(F)c(F)c2)C2=C(C(=O)CCC2)C1c1cc2ccccc2nc1Oc1ccc(C#N)cc1 (stereo unspecified)	100 (≈ 183 µM)	> 1000	100 (≈ 183 µM)	250 (≈ 458 µM)	193	100 (≈ 183 µM)	100 (≈ 183 µM)	75	250 (≈ 458 µM)	125 (≈ 229 µM)
CC1(C)CC(=O)C2=C(C1)N(c1cccc(C(F)(F)F)c1)C(N)=C(C#N)C2c1cc2ccccc2nc1Oc1ccc(C#N)cc1 (stereo unspecified)	250 (≈ 413 µM)	1000 (≈ 1650 µM)	200 (≈ 330 µM)	1000 (≈ 1650 µM)	20.2	200 (≈ 330 µM)	200 (≈ 330 µM)	45	250 (≈ 413 µM)	200 (≈ 330 µM)
N#Cc1ccc(Oc2nc3ccc(Cl)cc3cc2C=O)cc1	250 (≈ 810 µM)	250 (≈ 810 µM)	200 (≈ 648 µM)	> 1000	34.9	125 (≈ 405 µM)	125 (≈ 405 µM)	61	125 (≈ 405 µM)	200 (≈ 648 µM)
N#CC1=C(N)N(c2cc(F)ccc2F)C2=C(C(=O)CCC2)C1c1cc2cc(Cl)ccc2nc1Oc1ccc(C#N)cc1 (stereo unspecified)	100 (≈ 172 µM)	1000 (≈ 1720 µM)	100 (≈ 172 µM)	250 (≈ 431 µM)	100	100 (≈ 172 µM)	100 (≈ 172 µM)	84	200 (≈ 345 µM)	62.5 (≈ 108 µM)
CCn1cc(C(=O)O)c(=O)c2cc(F)c(N3CCNCC3)cc21 [NORFLOXACIN]	10 (≈ 31.3 µM)	–	10 (≈ 31.3 µM)	–	–	10 (≈ 31.3 µM)	50 (≈ 157 µM)	–	100 (≈ 313 µM)	10 (≈ 31.3 µM)
O=C(N[C@H](CO)[C@H](O)c1ccc([N+](=O)[O-])cc1)C(Cl)Cl [CHLORAMPHENICOL]	50 (≈ 155 µM)	–	50 (≈ 155 µM)	–	–	50 (≈ 155 µM)	50 (≈ 155 µM)	–	50 (≈ 155 µM)	50 (≈ 155 µM)
NYSTATIN	–	100	–	100	–	–	–	–	–	–
COC1=CC(=O)C[C@@H](C)[C@]12Oc1c(Cl)c(OC)cc(OC)c1C2=O [GRISEOFULVIN]	–	100 (≈ 283 µM)	–	500 (≈ 1420 µM)	–	–	–	–	–	–
